Assay results from ChEMBL document CHEMBL4184147, “Polyphenolic Phytochemicals in Cancer Prevention and Therapy: Bioavailability versus Bioefficacy” (J Med Chem, 2017).

Legend:
[1] = test system: NCI-H460; assay: Cytotoxicity against human NCI-H460 cells assessed as decrease in cell viability after 48 hrs by MTT assay; format: functional, cell-based; conditions: NCI-H460, 48 h
[2] = test system: BXPC-3; assay: Cytotoxicity against human BxPC3 cells assessed as decrease in cell viability after 48 hrs by MTT assay; format: functional, cell-based; conditions: BXPC-3, 48 h
[3] = test system: PANC-1; assay: Cytotoxicity against human PANC1 cells assessed as decrease in cell viability after 48 hrs by MTT assay; format: functional, cell-based; conditions: PANC-1, 48 h
[4] = Cytotoxicity against human MML1 cells assessed as decrease in cell viability after 48 hrs by MTT assay; format: functional, cell-based
[5] = test system: SK-MEL-2; assay: Cytotoxicity against human SK-MEL-2 cells assessed as decrease in cell viability after 48 hrs by MTT assay; format: functional, cell-based; conditions: SK-MEL-2, 48 h
[6] = test system: MDA-MB-231; assay: Cytotoxicity against human MDA-MB-231 cells assessed as cell viability at 14 uM after 48 hrs by MTT assay; format: functional; conditions: MDA-MB-231, 48 h, read-out: Activity
[7] = test system: T47D; assay: Cytotoxicity against human T47D cells assessed as cell viability at 14 uM after 48 hrs by MTT assay; format: functional; conditions: read-out: Activity
[8] = test system: HT-29; assay: Cytotoxicity against human HT-29 cells assessed as cell viability at 14 uM after 48 hrs by MTT assay; format: functional; conditions: HT-29, 48 h, read-out: Activity
[9] = test system: COLO 201; assay: Cytotoxicity against human COLO201 cells assessed as cell viability at 14 uM after 48 hrs by MTT assay; format: functional; conditions: COLO 201, 48 h, read-out: Activity
[10] = test system: A549; assay: Cytotoxicity against human A549 cells assessed as cell viability at 14 uM after 48 hrs by MTT assay; format: functional; conditions: A549, 48 h, read-out: Activity
[11] = test system: NCI-H460; assay: Cytotoxicity against human NCI-H460 cells assessed as cell viability at 14 uM after 48 hrs by MTT assay; format: functional; conditions: NCI-H460, 48 h, read-out: Activity
[12] = test system: BXPC-3; assay: Cytotoxicity against human BxPC3 cells assessed as cell viability at 14 uM after 48 hrs by MTT assay; format: functional; conditions: BXPC-3, 48 h, read-out: Activity
[13] = test system: PANC-1; assay: Cytotoxicity against human PANC1 cells assessed as cell viability at 14 uM after 48 hrs by MTT assay; format: functional; conditions: PANC-1, 48 h, read-out: Activity
[14] = Cytotoxicity against human MML1 cells assessed as cell viability at 14 uM after 48 hrs by MTT assay; format: functional; conditions: read-out: Activity
[15] = test system: SK-MEL-2; assay: Cytotoxicity against human SK-MEL-2 cells assessed as cell viability at 14 uM after 48 hrs by MTT assay; format: functional; conditions: SK-MEL-2, 48 h, read-out: Activity
[16] = test system: U-87 MG; assay: Cytotoxicity against human U87 cells assessed as cell viability at 14 uM after 48 hrs by MTT assay; format: functional, U-87MG ATCC; conditions: read-out: Activity
[17] = test system: LN-229; assay: Cytotoxicity against human LN229 cells assessed as cell viability at 14 uM after 48 hrs by MTT assay; format: functional; conditions: LN-229, 48 h, read-out: Activity
[18] = Cmax in mouse at 10 mg/kg, iv by LC-MS/MS method; format: ADME, organism-based; set-up: dose 10 mg/kg, route intravenous; conditions: in vivo
In short: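 Mouse iv dosing used polyphenol dissolved in DMSO:ethanol (2:1), with total injected volume never above 30 μL. Plasma levels were measured by previously described methods.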

[19] = Tmax in mouse at 10 mg/kg, iv by LC-MS/MS method; format: ADME, organism-based; conditions: in vivo
In short: (§1)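 For IV dosing, compound dissolved in DMSO:ethanol (2:1), total volume no more than 30 μL. For oral dosing, compound given in a self-microemulsifying delivery system (60% surfactant, emulsifier OP:Cremophor EL 1:1; 30% PEG 400; 10% ethyl oleate), total volume no more than 100 μL. Plasma levels measured by previously described methods.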

[20] = Plasma concentration in mouse at 100 mg/kg, po at 60 mins by LC-MS/MS method; format: ADME, organism-based; in short: as §1
[21] = Plasma concentration in mouse at 10 mg/kg, iv at 60 mins by LC-MS/MS method; format: ADME, organism-based; in short: as §1
[22] = (§2) Cmax in mouse at 100 mg/kg, po by HPLC method; format: ADME, organism-based; set-up: dose 100 mg/kg, route oral; conditions: in vivo
In short: (§3)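 For oral dosing, polyphenol was dissolved in a self-microemulsifying delivery system: 60% surfactant (emulsifier OP:Cremophor EL 1:1), 30% cosurfactant (PEG 400) and 10% oil (ethyl oleate). Total volume given was never above 100 μL. Plasma levels were quantified by previously described methods.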

[23] = (§4) Tmax in mouse at 100 mg/kg, po by HPLC method; format: ADME, organism-based; conditions: in vivo
In short: (§5)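 Given orally in a self-microemulsifying delivery system (60% surfactant, emulsifier OP:Cremophor EL 1:1; 30% PEG 400 cosurfactant; 10% ethyl oleate oil), total volume no more than 100 μL. Plasma levels measured by previously described methods.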

[24] = test system: Homo sapiens; assay: Renal toxicity in patient assessed as decrease in glomerular flow rate at 1400 mg/m'2, iv administered as bolus dose measured after 24 hrs relative to control; format: organism-based; set-up: scale not given: the % may be the effect or the level left; conditions: in vivo
[25] = test system: U-87 MG; assay: Cytotoxicity against human U87 cells assessed as decrease in cell viability after 48 hrs by trypan blue exclusion and LDH release
[26] = test system: T47D; assay: Cytotoxicity against human T47D cells assessed as decrease in cell viability after 48 hrs by trypan blue exclusion and LDH release
[27] = test system: A549; assay: Cytotoxicity against human A549 cells assessed as decrease in cell viability after 48 hrs by trypan blue exclusion and LDH release; conditions: A549, 48 h
[28] = test system: HT-29; assay: Cytotoxicity against human HT-29 cells assessed as decrease in cell viability after 48 hrs by trypan blue exclusion and LDH release; conditions: HT-29, 48 h
[29] = test system: LN-229; assay: Cytotoxicity against human LN229 cells assessed as decrease in cell viability after 48 hrs by trypan blue exclusion and LDH release; conditions: LN-229, 48 h
[30] = test system: COLO 201; assay: Cytotoxicity against human COLO201 cells assessed as decrease in cell viability after 48 hrs by trypan blue exclusion and LDH release; conditions: COLO 201, 48 h
[31] = test system: MDA-MB-231; assay: Cytotoxicity against human MDA-MB-231 cells assessed as decrease in cell viability after 48 hrs by trypan blue exclusion and LDH release; conditions: MDA-MB-231, 48 h
[32] = test system: MDA-MB-231; assay: Cytotoxicity against human MDA-MB-231 cells assessed as cell viability at 41 uM after 48 hrs by MTT assay; format: functional; conditions: MDA-MB-231, 48 h, read-out: Activity
[33] = test system: T47D; assay: Cytotoxicity against human T47D cells assessed as cell viability at 41 uM after 48 hrs by MTT assay; format: functional; conditions: read-out: Activity
[34] = test system: HT-29; assay: Cytotoxicity against human HT-29 cells assessed as cell viability at 41 uM after 48 hrs by MTT assay; format: functional; conditions: HT-29, 48 h, read-out: Activity
[35] = test system: COLO 201; assay: Cytotoxicity against human COLO201 cells assessed as cell viability at 41 uM after 48 hrs by MTT assay; format: functional; conditions: COLO 201, 48 h, read-out: Activity
[36] = test system: A549; assay: Cytotoxicity against human A549 cells assessed as cell viability at 41 uM after 48 hrs by MTT assay; format: functional; conditions: A549, 48 h, read-out: Activity
[37] = test system: NCI-H460; assay: Cytotoxicity against human NCI-H460 cells assessed as cell viability at 41 uM after 48 hrs by MTT assay; format: functional; conditions: NCI-H460, 48 h, read-out: Activity
[38] = test system: BXPC-3; assay: Cytotoxicity against human BxPC3 cells assessed as cell viability at 41 uM after 48 hrs by MTT assay; format: functional; conditions: BXPC-3, 48 h, read-out: Activity
[39] = test system: PANC-1; assay: Cytotoxicity against human PANC1 cells assessed as cell viability at 41 uM after 48 hrs by MTT assay; format: functional; conditions: PANC-1, 48 h, read-out: Activity
[40] = Cytotoxicity against human MML1 cells assessed as cell viability at 41 uM after 48 hrs by MTT assay; format: functional; conditions: read-out: Activity
[41] = test system: SK-MEL-2; assay: Cytotoxicity against human SK-MEL-2 cells assessed as cell viability at 41 uM after 48 hrs by MTT assay; format: functional; conditions: SK-MEL-2, 48 h, read-out: Activity
[42] = test system: U-87 MG; assay: Cytotoxicity against human U87 cells assessed as cell viability at 41 uM after 48 hrs by MTT assay; format: functional, U-87MG ATCC; conditions: read-out: Activity
[43] = test system: LN-229; assay: Cytotoxicity against human LN229 cells assessed as cell viability at 41 uM after 48 hrs by MTT assay; format: functional; conditions: LN-229, 48 h, read-out: Activity
[44] = test system: Mus musculus; assay: as §2; format: ADME, organism-based; set-up: dose 100 mg/kg, route oral; conditions: in vivo; in short: as §3
[45] = test system: Mus musculus; assay: as §4; format: ADME, organism-based; conditions: in vivo; in short: as §5
[46] = test system: Lipid bilayer; assay: Induction of DOPC/n-decane bilayer property changes assessed as concentration required to double gramicidin-induced quencher influx rate by […]

`O=c1c(O)c(-c2ccc(O)c(O)c2)oc2cc(O)cc(O)c12` [QUERCETIN] showed an IC50 [1] of 12 µM, an IC50 [2] of 16 µM and an IC50 [3] of 62 µM. It also gave an IC50 [4] of 15 µM, an IC50 [5] of 12 µM and a viability at 14 µM [6] of 103%. For the same compound, the viability at 14 µM [7] was 100%, the viability at 14 µM [8] was 94% and the viability at 14 µM [9] was 101%. The viability at 14 µM [10] was 104%, the viability at 14 µM [11] was 95% and the viability at 14 µM [12] was 96%. The viability at 14 µM [13] was 102%, the viability at 14 µM [14] was 103% and the viability at 14 µM [15] was 97%. For the same compound, the viability at 14 µM [16] was 97%, the viability at 14 µM [17] was 106% and the Cmax [18] was 27 µM. The Tmax [19] was 5 min, the concentration at 1 h [20] was < 1 µM and the concentration at 1 h [21] was < 1 µM. For the same compound, the Cmax [22] was 8 µM, the Tmax [23] was 15 min and the Activity [24] was 20%. The IC50 [25] was 23 µM, the IC50 [26] was 11 µM and the IC50 [27] was 13 µM. It also gave an IC50 [28] of 18 µM, an IC50 [29] of 12 µM and an IC50 [30] of 19 µM. It also gave an IC50 [31] of 20 µM.
Compound `COc1cc(/C=C/C(=O)CC(=O)/C=C/c2ccc(O)c(OC)c2)ccc1O` [CURCUMIN] has an IC50 [1] of 15 µM, an IC50 [2] of 29 µM and an IC50 [3] of 53 µM. For the same compound, the IC50 [4] was 19 µM, the IC50 [5] was 36 µM and the viability at 41 µM [32] was 90%. The viability at 41 µM [33] was 88%, the viability at 41 µM [34] was 83% and the viability at 41 µM [35] was 81%. The viability at 41 µM [36] was 96%, the viability at 41 µM [37] was 95% and the viability at 41 µM [38] was 102%. The viability at 41 µM [39] was 99%, the viability at 41 µM [40] was 105% and the viability at 41 µM [41] was 97%. The viability at 41 µM [42] was 92%, the viability at 41 µM [43] was 91% and the Cmax [18] was 81 µM. For the same compound, the concentration at 1 h [20] was < 1 µM, the concentration at 1 h [21] was < 1 µM and the Cmax [44] was 27 µM. For the same compound, the Tmax [45] was 15 min, the Activity [46] was 8.6 µM and the IC50 [25] was 16 µM. The IC50 [26] was 19 µM, the IC50 [27] was 18 µM and the IC50 [28] was 14 µM. The IC50 [29] was 15 µM, the IC50 [30] was 18 µM and the IC50 [31] was 12 µM.
